Most compounds without a hit are left out; they make up all but 1.9% or so of the library.
M5 PAM – human M5 muscarinic receptor positive allosteric modulators, primary screen, CHO-K1 cells, Fluo-8 calcium fluorescence | activation, % at 3 µM | CHO-K1 hM5, ACh EC20 PAM; 0% = ACh EC20, 100% = ACh EC100 | 360,000 compounds, 0.3% hits;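 active = activation above the run cutoff, the mean activation of all test compounds plus 3 SD, cut at about 18% in these data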
Target sequence (P08912 whole entry, looked up): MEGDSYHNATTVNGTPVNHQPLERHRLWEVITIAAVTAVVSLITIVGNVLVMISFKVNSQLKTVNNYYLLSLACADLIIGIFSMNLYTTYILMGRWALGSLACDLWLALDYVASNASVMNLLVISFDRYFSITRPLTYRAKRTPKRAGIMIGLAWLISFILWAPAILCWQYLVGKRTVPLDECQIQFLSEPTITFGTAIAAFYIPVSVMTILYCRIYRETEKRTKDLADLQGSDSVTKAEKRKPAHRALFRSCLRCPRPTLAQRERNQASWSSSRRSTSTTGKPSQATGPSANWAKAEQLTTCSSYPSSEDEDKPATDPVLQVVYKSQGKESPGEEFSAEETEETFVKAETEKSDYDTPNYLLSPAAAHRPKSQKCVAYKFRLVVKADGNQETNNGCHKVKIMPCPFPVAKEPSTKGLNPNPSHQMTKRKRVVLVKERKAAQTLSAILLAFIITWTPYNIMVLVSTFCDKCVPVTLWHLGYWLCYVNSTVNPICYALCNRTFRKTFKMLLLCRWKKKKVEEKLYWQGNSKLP
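System: CHO-K1 hM5 cells. Reagent: acetylcholine, EC20 level. Compound dosing: single dose, 3 µM nominal final test concentration. Timing: Post-acetylcholine fluorescence recording 140 s. Detection: Fluo-8 calcium fluorescence. Read-out: % activation, ACh-normalized. Benchmarks: ACh EC20 and EC100 wells. Repeats: singlicate, one well per test compound.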
M5 antag – human M5 muscarinic receptor antagonists, primary screen, CHO cells, Fluo-8 calcium fluorescence; Muscarinic acetylcholine receptor M5 (Homo sapiens), P08912; CHO-hM5 cells, ACh EC80; inhibition, % at 3 µM; 360,000 compounds, 0.59% hits;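 active = inhibition above a per-plate cutoff, the mean of that plate's test compounds plus 3 SD, cut at about 27% in these data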
M4 PAM – human M4 muscarinic receptor positive allosteric modulators, primary screen, CHO-K1 cells, Fluo-8 calcium fluorescence | AID 624126, 2012 | CHO-K1 hM4/Gqi5, ACh EC20; 0% = ACh EC20, 100% = maximal ACh | 360,000 compounds, 0.4% hits | Muscarinic acetylcholine receptor M4 (Homo sapiens), P08173 | activation, % at 3 µM;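 active = activation above its plate's cutoff, the mean activation of sample wells plus 3 SD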
M4 antag – human M4 muscarinic receptor antagonists, primary screen, CHO cells, Fluo-8 calcium fluorescence. 360,000 compounds, 0.73% hits. inhibition, % at 3 µM. CHO-hM4 cells, ACh EC80. Muscarinic acetylcholine receptor M4 (Homo sapiens), P08173. AID 624125, 2012;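 active = inhibition above its plate's cutoff, the mean inhibition of sample wells plus 3 SD, cut at about 27% in these data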
M4 ag – human M4 muscarinic receptor agonists, primary screen, CHO-K1 cells, Fluo-8 calcium fluorescence; Muscarinic acetylcholine receptor M4 (Homo sapiens), P08173; CHO-K1 hM4/Gqi5; vehicle 0%, full acetylcholine response 100%; activation, % at 3 µM; 360,000 compounds, 0.14% hits;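 active = activation above the run mean over all test wells plus 3 SD, cut at about 32% in these data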;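 note: peak over basal fluorescence ratio per well then scaled between controls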
M5 ag – human M5 muscarinic receptor agonists, primary screen, CHO-K1 cells, Fluo-8 calcium fluorescence; activation, % at 3 µM; AID 624037, 2012; 360,000 compounds, 0.19% hits; CHO-K1 hM5 cells; 0% DMSO wells, 100% maximal acetylcholine response;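 active = activation above the run's mean over test compounds plus 3 SD, cut at about 23% in these data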;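 note: signal is peak over basal fluorescence ratio across the kinetic read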
Large screens that a line does not name were inactive.

O=C(NCCN1CCOCC1)c1ccc2c(c1)N(Cc1ccc(Cl)cc1)C(=O)CS2	none
CCCCN(CC)Cc1c(O)ccc2c(-c3ccccc3)cc(=O)oc12	M4 antag 27.5
CCN(CC)C(=O)N1c2ccccc2C=Cc2ccccc21	none
S=C(NCc1ccncc1)Nc1cccc(Cl)c1	none
Cc1nnc(NC(=O)CSc2nc3ccccc3o2)s1	M4 PAM 32
O=c1[nH]c(C2CCN(S(=O)(=O)c3ccc(F)cc3)CC2)nc2c1nnn2Cc1ccc2c(c1)OCCO2	M4 antag 81
CCOc1ccc(NC(=O)Nc2nc(SCC)ns2)cc1	M5 antag 33
O=C1NC[C@H](Cc2ccccc2)N(CC2CCN(CC3CCCC3)CC2)C1=O	none
CN(C)c1ccc(/C=C2\Oc3ccc(C#Cc4cccc(N)c4)cc3C2=O)cc1	M5 antag 33.3, M4 ag 96.4, M5 ag 67.0
S=c1[nH]nc(Cc2ccccc2)n1Cc1ccco1	M5 antag 32.8, M4 antag 68.1
O=S(=O)(NC1CCCC1)c1ccc(S(=O)(=O)NC2CCCC2)cc1	M5 ag 28
Cc1cc(C)nc(/N=C(\N)Nc2ccc(S(=O)(=O)O)cc2)n1	none
Nc1ncnc2c1ncn2[C@@H]1O[C@H](C(=O)Nc2ccc(C(=O)N3CCCCC3)cc2)[C@@H](O)[C@H]1O	none
COc1cc(OC)c(C2C(C#N)=C(N)Oc3cc(C)n(CCCN4CCOCC4)c(=O)c32)cc1OC (centres undefined)	none
Cc1cc(S(=O)(=O)Nc2nc(CN3CCOCC3)nc3sc4c(c23)CCC4)ccc1F	none
COc1ccc(CN(C)C(=O)c2cc(-c3ccc(OC)c(OC)c3)nc3ccccc23)c(OC)c1	M4 antag 27
CC(=O)c1ccc(OCC(=O)OCC(=O)c2ccc(S(=O)(=O)N3CCCCC3)cc2)cc1	none
CCOCCN1CCN(C2c3ccccc3CSc3ccccc32)CC1 (centres undefined)	M5 antag 100.3, M4 antag 99.1
CC(=O)Nc1ccc(NC(=O)C(C)Sc2nc3ccccc3c(=O)n2CC2CCCO2)cc1 (centres undefined)	none
COc1ccc(C(=O)NC(=S)NNC(=O)c2ccccc2C)cc1	M5 antag 28, M4 ag 123, M5 ag 59
O=S(=O)(Nc1nc(-c2sccc2Cl)cs1)c1cc(Cl)ccc1Cl	none
CCOc1ccc(/C=N\NC(=O)CC(=O)NCCc2ccccc2)cc1	none
CCn1c(-c2cc(-c3ccc(C)cc3)nc3ccccc23)n[nH]c1=S	M5 antag 98
CCOc1ccc2nc(NC(=O)Nc3ccccc3)sc2c1	none
CC(C)C(=O)N1CCN(c2ccccc2NC(=O)c2ccc(C#N)cc2F)CC1	none
CCC[C@@H]1CCCO[C@@](C(=O)NCCN2CCOCC2)(C(F)(F)F)C1	none
CC(C)(C)S(=O)N1Cc2cc(C(=O)NCc3ccc(Oc4ccccc4)cc3)nc(-c3cccc(-c4cc5ccccc5o4)c3)c2[C@@H]1CCO (some centres undefined)	none
CC(C)(C)c1cc(NC(=O)c2ccc(OC3CCCC3)cc2)no1	none
S=C(NCCC(c1ccccc1)c1ccccc1)Nc1ccc(Cl)cc1	M5 antag 33
CSc1cccc(NC(=O)Nc2ccc(Cl)cc2)c1	M5 antag 31
CC(O)[C@H]1CNC(=O)C(=O)N1CCc1cccc(F)c1 (some centres undefined)	none
COc1ccc(CNC(=O)CNC(C)c2ccc(F)cc2)cc1 (centres undefined)	M4 antag 53
COC(=O)NNS(=O)(=O)c1ccc(C)cc1	none
CCCc1nc2c(=O)[nH]c3ccccc3c2o1	M5 PAM 19
COc1ccc(C(=O)/C=C/c2ccc(N(C)C)cc2)c(OC)c1	M5 antag 52, M4 antag 36, M4 ag 114, M5 ag 146
Cc1cc(N/N=C/c2ccccc2O)nc(-c2ccccc2O)n1	none
CCN(c1ccc(C)cc1)S(=O)(=O)c1nnc(NC(=O)c2ccco2)s1	M4 PAM 20
Cn1cc(CN2CCCCC2C(=O)Nc2ccc(-n3cccn3)cc2)cn1 (centres undefined)	M5 antag 27
CS(=O)(=O)N1CC2CCCN2c2ccc(C(F)(F)F)cc21 (centres undefined)	none
COc1c2ccc(OCC/C(C)=C/C(=O)C=C(C)C)cc2nc2occc12	M5 PAM 20
CCCCCCCCCCCCCCCC(=O)Nc1ccn(C2OC(CO)C(O)C2O)c(=O)n1 (centres undefined)	none
O=c1cc2oc3cc(O)c(O)cc3c(-c3ccccc3O)c-2cc1O	none
Cc1ccc(C(=O)CSC2=C(C#N)C(c3ccco3)CC(=O)N2)c(C)c1 (centres undefined)	M5 ag 47.2
CCOC(=O)CSc1nnc(-c2c[nH]c3ccccc23)o1	M4 antag 100.0
CCN(CC)S(=O)(=O)c1cccc(NC(=O)/C=C/c2ccc([N+](=O)[O-])cc2)c1	none
COc1cc(NC(=O)C2=C(N3CCOCC3)/C(=C\c3ccc(N(C)C)cc3)CCC2)cc(OC)c1OC	M4 PAM 21
COc1ccc(N(CC(=O)N/N=C/c2cc(Br)c(C)o2)S(=O)(=O)c2ccc(NC(C)=O)cc2)cc1	none
CSC(=Nc1ccccc1)N=C(SCc1ccccc1)N(C)C	M4 antag 46
COc1ccc(-c2noc(CCC(=O)NCC3CCCO3)n2)cc1OC (centres undefined)	M4 antag 27.2
Cc1ccc(NC(=O)CN(C)C(=O)COC(=O)CCS(=O)(=O)c2ccc(C)cc2)cc1	none
CCC(=O)c1ccc(OCC(=O)Nc2cccc(S(=O)(=O)N3CCCCCC3)c2)cc1	M5 antag 29
COc1ccc(NC(=O)COC(=O)c2ccc(OCc3c(C)noc3C)cc2)cc1OC	none
O=C(Cc1ccc(F)cc1)NCCS(=O)(=O)N1CCN(c2cccc(Cl)c2)CC1	none
Cc1ccc2nc(CNC(=O)C3CCC(=O)N(Cc4ccccc4F)C3)cn2c1 (centres undefined)	none
COc1cc(-c2nc3ccccn3c2NCC2CCCO2)ccc1O (centres undefined)	none
CN1CCN(C2Cc3ccccc3Sc3ccc(Cl)cc32)CC1 (centres undefined)	M5 antag 54, M4 antag 52
C[C@]12CCC(=O)C=C1CCC1C2CC[C@@]2(C)C1CCC21OCCO1 (some centres undefined)	none
O=C(/C=C/c1ccccc1Cl)N1CCOCC1	none
Cc1c(C(=O)NCCC2=CCCCC2)oc2ccc(S(=O)(=O)N3CCC4(CC3)OCCO4)cc12	M4 antag 34
CCN(CC)S(=O)(=O)c1cccc(NC(=O)Nc2cccc(C(F)(F)F)c2)c1	M5 antag 34
